Series [1] in a line: Drug metabolism in sandwich-cultured human hepatocytes assessed as (Z)-N'-hydroxy-6-(5-(5-((Z)-N'-methoxycarbamimidoyl)pyridin-2-yl)furan-2-yl)nicotinimidamide at 10 uM after 4 hrs of incubation by HPLC-MS/MS analysis. It is filed as ADME, cell-based, Hepatocyte. Summed up:
(§1)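 Sandwich-cultured hepatocytes were used on day 5 (human) or day 4 (rat) and rinsed with warm phenol-red-free DMEM. They were then exposed to 10 µM DB868 (0.1–0.2% DMSO) at 37°C. Medium and methanol/water cell lysates were collected at 0.5, 2, 4 and 24 h. Analytes were quantified by HPLC/MS/MS with deuterated internal standards; protein by Bradford. Replicates: 6 (human) or 4 (rat).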

Series [2] concerns Liver microsome. As to the kind of experiment: Prodrug conversion in rat liver microsomes assessed as elution time at 10 uM after 180 mins incubation by HPLC-UV chromatography. As to conditions: 3 h. It is filed as ADME. Summed up:
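HLM or RLM (0.5 mg/mL) were incubated in triplicate in 100 mM phosphate pH 7.4 with 10 mM MgCl2 and an NADPH-regenerating system (1 mM NADP+, glucose 6-phosphate, G6PDH). DB868 was 10 µM. Sampled up to 180 min. Prodrug and metabolites were measured by HPLC-UV at 359 nm and expressed relative to initial prodrug; DB829 LLOQ 50 nM.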
A general note: Liver microsomes are a subcellular fraction often used to study metabolism.

A short description of series [3]: Drug metabolism in sandwich-cultured human hepatocytes assessed as DB829 at 10 uM after 24 hrs of incubation by HPLC-MS/MS analysis. It is filed as ADME, cell-based, Hepatocyte. Summed up:
as §1

Series [4] in a line: Drug metabolism in sandwich-cultured human hepatocytes assessed as (Z)-6-(5-(5-carbamimidoylpyridin-2-yl)furan-2-yl)-N' methoxynicotinimidamide at 10 uM after 4 hrs of incubation by HPLC-MS/MS analysis. It is filed as ADME, cell-based, Hepatocyte. Summed up:
as §1

For another series, the target named is T1, Cytochrome P450 4F1 (Rattus norvegicus, UniProt P33274).
T1 sequence (P33274 whole entry): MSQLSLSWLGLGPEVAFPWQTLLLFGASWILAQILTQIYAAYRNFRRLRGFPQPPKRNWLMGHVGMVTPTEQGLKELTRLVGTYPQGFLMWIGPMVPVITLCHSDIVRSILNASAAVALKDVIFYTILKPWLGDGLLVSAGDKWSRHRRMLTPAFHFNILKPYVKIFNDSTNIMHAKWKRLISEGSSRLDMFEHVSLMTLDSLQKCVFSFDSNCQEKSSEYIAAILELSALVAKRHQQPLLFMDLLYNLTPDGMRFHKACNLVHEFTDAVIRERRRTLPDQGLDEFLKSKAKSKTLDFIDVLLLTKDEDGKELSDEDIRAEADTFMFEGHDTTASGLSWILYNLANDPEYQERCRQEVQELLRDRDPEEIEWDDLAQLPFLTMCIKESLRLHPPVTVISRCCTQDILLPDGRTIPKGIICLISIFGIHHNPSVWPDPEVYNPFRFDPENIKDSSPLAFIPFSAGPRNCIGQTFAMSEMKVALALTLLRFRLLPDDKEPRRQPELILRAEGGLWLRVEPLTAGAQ
As to the kind of experiment: Prodrug conversion assessed as rat purified CYP4F1-mediated (Z)-N'-hydroxy-6-(5-(5-((Z)-N'-methoxycarbamimidoyl)pyridin-2-yl)furan-2-yl) nicotinimidamide formation at 5 uM after 30 mins incubation by HPLC-UV chromatogram. The conditions noted are these: purified enzyme.

In the next series the target is T2, Cytochrome P450 1A2 (Homo sapiens, UniProt P05177).
T2 sequence (P05177 whole entry): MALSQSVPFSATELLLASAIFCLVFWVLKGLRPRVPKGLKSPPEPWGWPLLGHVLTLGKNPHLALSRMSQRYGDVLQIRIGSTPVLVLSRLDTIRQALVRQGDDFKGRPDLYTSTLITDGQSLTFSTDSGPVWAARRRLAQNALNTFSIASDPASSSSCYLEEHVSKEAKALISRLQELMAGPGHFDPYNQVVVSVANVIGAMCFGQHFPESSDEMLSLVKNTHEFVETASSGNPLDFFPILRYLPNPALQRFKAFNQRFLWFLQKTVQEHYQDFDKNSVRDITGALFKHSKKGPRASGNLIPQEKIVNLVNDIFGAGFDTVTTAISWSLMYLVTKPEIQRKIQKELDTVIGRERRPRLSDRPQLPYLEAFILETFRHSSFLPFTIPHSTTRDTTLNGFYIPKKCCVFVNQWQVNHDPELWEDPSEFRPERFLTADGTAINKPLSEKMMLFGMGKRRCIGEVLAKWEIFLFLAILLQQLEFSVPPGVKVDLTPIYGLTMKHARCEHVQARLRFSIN
Put plainly: Prodrug conversion assessed as human recombinant CYP1A2-mediated (Z)-N'-hydroxy-6-(5-(5-((Z)-N'-methoxycarbamimidoyl)pyridin-2-yl)furan-2-yl) nicotinimidamide formation at 5 uM […] by HPLC-UV chromatogram. It counts as ADME. The conditions noted are these: recombinant enzyme, 3 h.

The next series addresses Cytochrome P450 3A4 (Homo sapiens, UniProt P08684). As to the kind of experiment: Prodrug conversion assessed as human recombinant CYP3A4-mediated (Z)-N'-hydroxy-6-(5-(5-((Z)-N'-methoxycarbamimidoyl)pyridin-2-yl)furan-2-yl) nicotinimidamide formation at 5 uM after 180 mins incubation by HPLC-UV chromatogram. It counts as ADME. As to conditions: recombinant enzyme, 15 min, in the assay text read “15 mins” for “180 mins”. Summed up: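 Insect-cell-expressed human or rat P450 (with NADPH-P450 reductase, some also with cytochrome b5) at 0.1 pmol/µL in 100 mM potassium phosphate pH 7.4 with 10 mM MgCl2. DB868 (for M1) or M1 (for M2) was added at 5 µM (0.5% DMSO) and started with 2 mM NADPH. Stopped after 15 min with ice-cold acetonitrile, then HPLC-UV. Duplicate incubations.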

Series [5] has as its system Liver microsome. Put plainly: Drug metabolism in human liver microsomes assessed as (Z)-N'-hydroxy-6-(5-(5-((Z)-N'-methoxycarbamimidoyl)pyridin-2-yl)furan-2-yl nicotinimidamide formation measured per mg of protein by HPLC-MS/MS analysis. It counts as ADME. Put shortly: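 M1 formation kinetics: HLM or RLM (0.5 mg/mL) in phosphate pH 7.4 with MgCl2, DB868 0.1–100 µM, started with 2 mM NADPH. Run 5 min (HLM) or 10 min (RLM) under initial-rate conditions (<20% consumption) in triplicate. Quantified by HPLC/MS/MS with d6-DB868 internal standard. Fitted to a one-enzyme (HLM) or two-enzyme (RLM) Michaelis–Menten model; Clint = Vmax/Km.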

Chain of Cytochrome P450 3A4 (P08684 whole entry): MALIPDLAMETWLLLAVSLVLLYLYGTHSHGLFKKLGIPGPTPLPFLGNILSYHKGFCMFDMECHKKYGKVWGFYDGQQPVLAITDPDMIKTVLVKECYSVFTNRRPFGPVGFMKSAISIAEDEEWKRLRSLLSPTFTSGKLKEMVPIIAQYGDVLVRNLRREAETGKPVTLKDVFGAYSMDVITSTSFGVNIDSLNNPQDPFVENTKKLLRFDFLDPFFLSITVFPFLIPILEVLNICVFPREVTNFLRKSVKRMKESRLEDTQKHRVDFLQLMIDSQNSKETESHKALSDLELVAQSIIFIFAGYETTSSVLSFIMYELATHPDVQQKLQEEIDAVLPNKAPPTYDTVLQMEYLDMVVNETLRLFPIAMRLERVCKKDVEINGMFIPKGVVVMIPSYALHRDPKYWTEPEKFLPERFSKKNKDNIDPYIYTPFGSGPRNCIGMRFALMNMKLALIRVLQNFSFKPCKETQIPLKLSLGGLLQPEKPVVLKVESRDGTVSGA

In the case of `CO/N=C(\N)c1ccc(-c2ccc(-c3ccc(/C(N)=N/OC)cn3)o2)nc1.Cl`, the Drug metabolism entry (in series [1]; in series [3]; in series [4]; on Cytochrome P450 4F1; on Cytochrome P450 1A2; on Cytochrome P450 3A4) was “metabolite_detected” throughout. Also, in the series with Liver microsome [2], the Retention_time came to 18.5 min. In the series with Liver microsome [5], the Vmax – broadly, the top rate of the reaction or transport when substrate is in excess – is reported as 340 pmol/min.

The values are drawn from ChEMBL document CHEMBL3525966, “Compartmental and enzyme kinetic modeling to elucidate the biotransformation pathway of a centrally acting antitrypanosomal prodrug” (Drug Metab Dispos, 2013).
